High-throughput results: PubChem BioAssay, Broad Institute
IDH1 R132H inh = blocks human IDH1 R132H reductase activity; O75874; diaphorase/resazurin fluorescence, 60 min; inhibition, % at 10 µM; 0.18% of 70,000 active; in the data active means inhibition above about 34%; inconclusive means no clear call, values can overlap the other calls; inactive means below about 11%;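 further: 0% = DMSO and 100% = no enzyme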
KDM4C inh = inhibitors of human demethylase GASC-1 KDM4C | Q9H3R0 | GST-KDM4C 2-372, H3K9me3 peptide, LANCE TR-FRET | inhibition, % at 12.5 µM | 0.15% of 96,000 active;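 active means mean replicate inhibition above about 25%, with at least 55% of replicates also reaching it, limit read from the data, passing the limit was not always enough; inconclusive means only one of those two conditions met; inactive means neither condition met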
Target sequence (Q9H3R0 2-372 limits assumed): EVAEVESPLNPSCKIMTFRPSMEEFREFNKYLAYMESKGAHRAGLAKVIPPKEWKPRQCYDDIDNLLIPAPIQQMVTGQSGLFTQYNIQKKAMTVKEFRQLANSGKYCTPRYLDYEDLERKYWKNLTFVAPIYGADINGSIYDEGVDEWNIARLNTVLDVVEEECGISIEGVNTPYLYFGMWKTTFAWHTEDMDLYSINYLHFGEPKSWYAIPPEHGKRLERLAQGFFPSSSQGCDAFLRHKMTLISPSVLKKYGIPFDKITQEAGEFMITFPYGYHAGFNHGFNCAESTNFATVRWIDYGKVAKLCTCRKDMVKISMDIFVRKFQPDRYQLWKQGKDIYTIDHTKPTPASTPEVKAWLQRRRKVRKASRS
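Compound: one test concentration per compound; Material: GST-GASC-1 enzyme fragment 2-372; Amount: GASC-1 enzyme at 10 nM final in reaction; Also added: H3K9me3 peptide substrate, Fe(II), 2-oxoglutarate; Technique: LANCE TR-FRET; Times: 30 min demethylation and 1 h detection at room temperature.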
T cruzi growth-1 = blocks T. cruzi growth in NIH3T3 culture | T. cruzi beta-gal in NIH3T3, GalScreen luminescence, 90 h | inhibition, % at 8.34 µM | 5.9% of 77,000 active;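 active means mean inhibition above about 93%, with at least 55% of replicates each passing it, limit read from the data, passing the limit was not always enough; inconclusive means only one of those two conditions holds; inactive means neither condition holds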
T cruzi growth-2 = blocks T. cruzi growth in NIH3T3 host cells; shares compounds with T cruzi growth-1; T. cruzi beta-gal in NIH3T3, GalScreen luminescence, 90 h; inhibition, % at 8.35 µM; 72% of 5,600 active; AID 651739;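 active means mean replicate inhibition above about 95% and at least 55% of replicates individually reaching it, limit read from the data; inconclusive means only one of the two criteria is met; inactive means neither criterion is met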
T cruzi growth-3 = Trypanosoma cruzi proliferation inhibition; AID 651740; inhibition, % at 2.09 µM; 21% of 5,600 active; shares compounds with T cruzi growth-1; T. cruzi beta-gal in NIH3T3, GalScreen luminescence, 90 h;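 active means mean inhibition above about 95%, with at least 55% of replicates also reaching it, limit read from the data; inconclusive means meets just one of the two conditions; inactive means meets neither condition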;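 further: plate controls were neutral control median for no effect and positive control median for full effect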
3T3 cytotox = NIH/3T3 (mouse) viability loss. shares compounds with T cruzi growth-1. cytotoxicity (signal decrease), % at 8.35 µM. 14% of 5,600 active. NIH/3T3 viability, CellTiter-Glo ATP luminescence, 90 h;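 active means mean signal decrease across replicates above about 35% based on untreated-well scatter, with enough replicates individually passing, limit read from the data; inconclusive means no rule stated though some were filed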;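 further: 0% = median of neutral control wells and 100% = median of positive control wells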
NIH3T3 tox 2 = NIH/3T3 (mouse) viability loss | shares compounds with T cruzi growth-1 | NIH/3T3 viability, CellTiter-Glo ATP luminescence, 90 h | inhibition, % at 24.9 µM | 56% of 5,600 active;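 active means mean loss of cell viability signal at or above a set limit, and enough replicates individually reaching it; inconclusive means meets only the mean limit or only the replicate share; inactive means meets neither condition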;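 further: 0% = median of neutral control wells and 100% = median of positive control wells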
* marks the source's active call; other numbers are inactive results; ? = inconclusive; . = not tested or not shown; + = active, no number. Many of the other results were omitted from the sample, so hits are more common in it than they were.

SMILES	IDH1 R132H inh	KDM4C inh	T cruzi growth-1	T cruzi growth-2	T cruzi growth-3	3T3 cytotox	NIH3T3 tox 2
C[C@@H]1CCCCO[C@@H](CN(C)S(=O)(=O)c2ccc(F)cc2)[C@H](C)CN([C@H](C)CO)C(=O)c2cc(NC(=O)Nc3ccc4c(c3)OCO4)ccc2O1	0	-1	92	.	.	.	.
CC(=O)N1CCCCN2[C@H](CO)[C@H](c3ccc(-c4ccncc4)cc3)[C@H]2C1	.	0	30	.	.	.	.
COc1ccc(NC(=O)Nc2ccc3c(c2)C(=O)N([C@H](C)CO)C[C@@H](C)[C@H](CN(C)S(C)(=O)=O)OCCCC[C@H](C)O3)cc1	2	2	-7	.	.	.	.
COc1ccc(S(=O)(=O)Nc2ccc3c(c2)C(=O)N([C@H](C)CO)C[C@H](C)[C@@H](CN(C)CC2CCCCC2)OCCCC[C@H](C)O3)cc1	-1	0	?	104*	67	19	82*
Cc1noc(C)c1NC(=O)N(C)C[C@@H]1Oc2c(NS(=O)(=O)c3c(C)noc3C)cccc2C(=O)N([C@@H](C)CO)C[C@@H]1C	.	3	16	.	.	.	.
CO[C@@H]1CN(C)C(=O)c2ccc(NC(=O)Nc3c(C)noc3C)cc2OC[C@@H](C)NC[C@@H]1C	0	-1	71	.	.	.	.
C[C@H](CO)N1C[C@H](C)[C@@H](CN(C)Cc2ccc(C(F)(F)F)cc2)Oc2ccc(NC(=O)Cc3cn(C)c4ccccc34)cc2CC1=O	3	-2	87	.	.	.	.
COc1ccccc1C(=O)Nc1ccc2c(c1)C(=O)N(C)[C@@H]1CC[C@@H](CC(=O)NCc3ccc(Cl)c(Cl)c3)O[C@H]1CO2	.	-1	70	.	.	.	.
CCCN(C)C[C@H]1OCCCC[C@H](C)Oc2ccc(NC(=O)Nc3ccc(C(F)(F)F)cc3)cc2C(=O)N([C@@H](C)CO)C[C@H]1C	0	-1	54	.	.	.	.
C[C@@H]1CN([C@@H](C)CO)S(=O)(=O)c2ccc(C#Cc3ccc(F)cc3)cc2O[C@@H]1CN(C)C(=O)NC1CCCCC1	.	3	82	.	.	.	.
O=C(C[C@H]1C[C@H]2c3cc(NC(=O)Nc4ccccc4F)ccc3O[C@H]2[C@H](CO)O1)NCC1CC1	-1	-1	33	.	.	.	.
COCC(=O)N1CC2(C1)[C@@H](c1ccccc1)[C@H](CO)N2C(=O)c1cccnc1	.	-3	.	.	.	.	.
O=S(=O)(c1ccccc1F)N1CC[C@H]2[C@H](CO)Nc3ccc(-c4ccc(F)cc4)cc3[C@H]21	.	1	90	.	.	.	.
C[C@H]1CN([C@@H](C)CO)S(=O)(=O)c2ccc(C#CCN(C)C)cc2O[C@@H]1CN(C)C(=O)c1ccccc1F	-2	1	99*	105*	91	8	16
Cc1ccc(S(=O)(=O)N2CC[C@@H]3[C@H](CO)Nc4ccc(C#Cc5ccccc5F)cc4[C@@H]32)cc1	.	0	85	.	.	.	.
C/C(=C\CC[C@@H](C)[C@H]1CC(O)[C@@]2(C)C3CC[C@H]4C(C)(C)[C@@H](O[C@@H]5OC(COC6OC(CO)C(O)C(O)C6O)C(O)C(O)C5O)CC[C@@]45C[C@@]35CC(O)[C@]12C)C(=O)OC1OC(CO)C(O)C1O (stereo not given in full)	-1	.	.	.	.	.	.
Cc1ccc(S(=O)(=O)Nc2ccc3c(c2)C(=O)N([C@@H](C)CO)C[C@@H](C)[C@H](CN(C)S(=O)(=O)c2ccc(F)cc2)OCCCC[C@@H](C)O3)cc1	.	0	103*	106*	66	-1	6
CNC[C@@H]1Oc2cc(C#CCC3CCCC3)ccc2S(=O)(=O)N([C@@H](C)CO)C[C@@H]1C	0	-2	?	87	71	51*	106*
CC(C)CC#Cc1ccc2c(c1)O[C@@H](CN(C)C(=O)C1CCC1)[C@H](C)CN([C@H](C)CO)S2(=O)=O	.	-1	?	102*	80	-20	101*
COc1ccccc1CNC(=O)C[C@H]1CC[C@H]2[C@@H](COC[C@@H](O)CN2Cc2ccccc2)O1	.	0	.	.	.	.	.
COc1ccc(S(=O)(=O)N2CCCCN3[C@H](CO)[C@H](c4ccc(C#CC5CC5)cc4)[C@H]3C2)cc1	.	1	100*	106*	111*	54*	105*
O=c1cc(Nc2ccccc2)cc[nH]1	-2	.	.	.	.	.	.
COCC#Cc1ccc([C@@H]2[C@@H](CO)N3CCCCN(C(=O)COC)C[C@H]23)cc1	.	0	102*	38	-5	16	-2
C[C@@H]1CN([C@@H](C)CO)S(=O)(=O)c2ccc(C3=CCCC3)cc2O[C@@H]1CN(C)S(C)(=O)=O	.	0	-36	.	.	.	.
C[C@H]1CN([C@@H](C)CO)C(=O)c2cccc(NC(=O)c3ccncc3)c2O[C@@H]1CN(C)Cc1ccc(-c2ccccc2)cc1	.	0	?	85	89	17	47*
SMILES	IDH1 R132H inh	KDM4C inh	T cruzi growth-1	T cruzi growth-2	T cruzi growth-3	3T3 cytotox	NIH3T3 tox 2
N#Cc1c(SCc2ccccc2Cl)nc2c(c1C(F)(F)F)CCc1occc1-2	0	.	.	.	.	.	.
C[C@H]1CN([C@@H](C)CO)S(=O)(=O)c2ccc(Br)cc2O[C@H]1CN(C)S(=O)(=O)c1ccccc1	0	0	.	.	.	.	.
CCCC#Cc1ccc2c(c1)O[C@@H](CN(C)Cc1ccc3c(c1)OCO3)[C@@H](C)CN([C@@H](C)CO)S2(=O)=O	-1	-1	126*	89	103*	29	105*
O=S(=O)(N[C@H]1CC[C@H](CCn2cc(-c3cccc(F)c3)nn2)O[C@@H]1CO)c1ccc(F)cc1	0	2	.	.	.	.	.
COc1ccc(CN(C)C[C@@H]2OCCCC[C@H](C)Oc3ccc(NS(=O)(=O)c4ccc(Cl)cc4)cc3C(=O)N([C@@H](C)CO)C[C@H]2C)cc1	.	-1	?	100*	76	21	104*
COc1cc(C(=O)NC2(C(F)(F)F)C(=O)N(CC3CCCO3)C3=C2C(=O)CC(C)(C)C3)cc(OC)c1OC (stereo not given)	0	.	.	.	.	.	.
CCNC(=O)[C@H]1[C@H](CO)[C@H]2Cn3c(ccc(-c4cccc(F)c4)c3=O)[C@@H]1N2C(=O)c1cnccn1	.	-1	23	.	.	.	.
O=C(C[C@@H]1C=C[C@H](NS(=O)(=O)c2ccccc2)[C@H](CO)O1)N1CCC(Cc2ccccc2)CC1	.	0	.	.	.	.	.
Cc1cccc(S(=O)(=O)N2CC[C@@H]3[C@@H](CO)Nc4ccc(-c5ccccc5F)cc4[C@@H]32)c1	.	-1	1	.	.	.	.
C[C@@H]1CCCCO[C@H](CN(C)C(=O)C2CCCCC2)[C@@H](C)CN([C@H](C)CO)C(=O)c2cc(NC(=O)Nc3cccc4ccccc34)ccc2O1	-1	17	?	102*	7	-1	-38
CC(=O)N1[C@@H]2c3ccc(/C=C/c4ccccc4)c(=O)n3C[C@H]1[C@H](CO)[C@H]2C(=O)N(C)C	.	-1	+	76	17	1	4
C[C@H](CO)N1C[C@H](C)[C@H](CN(C)Cc2ccc(C(=O)O)cc2)Oc2c(NC(=O)Nc3ccccc3)cccc2C1=O	8	5	.	.	.	.	.
C[C@H](CO)N1C[C@H](C)[C@@H](CN(C)CC2CCCCC2)Oc2c(NC(=O)c3ccc(-c4nccs4)cc3)cccc2C1=O	.	4	60	.	.	.	.
